Measurements: ChEMBL document CHEMBL4680257, “Discovery of novel NF-кB inhibitor based on scaffold hopping: 1,4,5,6,7,8-hexahydropyrido[4,3-d]pyrimidine” (Eur J Med Chem, 2020)

How the values were obtained:
SMMC-7721 = experiment: Cytotoxicity against human SMMC-7721 cells assessed as reduction in cell viability incubated for 24 hrs by MTT assay; type: functional, cell-based; settings: SMMC-7721, 24 h
How it was run: (§1)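 Cells kept at 37 °C in 5% CO₂. HepG2 grown in DMEM with 10% serum; HHL-5, LO2 and SMMC-7721 in 1640 medium with 10% serum. Seeded, grown 24 h, then exposed 24 h to 10, 5, 2.5, 1.25, 0.625 and 0.3125 µg/mL. MTT (5 mg/mL) added for 4 h at 37 °C; formazan dissolved in DMSO, OD read at 570 nm. IC50 averaged from three replicates.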

RAW264.7 [1] = experiment: Antiinflammatory activity against mouse RAW264.7 cells assessed as LPS-induced TNF-alpha at 5 uM pretreated for 2 hrs followed by LPS stimulation and measured after 22 hrs by ELISA (reference value: 0 %); type: functional; settings: time 24 hrs
L02 = experiment: Cytotoxicity against human L02 cells assessed as reduction in cell viability incubated for 24 hrs by MTT assay; type: cell-based; settings: L02, 24 h; how it was run: as §1
RAW264.7 [2] = experiment: Antiinflammatory activity against mouse RAW264.7 cells assessed as LPS-induced IL-6 at 5 uM pretreated for 2 hrs followed by LPS stimulation and measured after 22 hrs by ELISA relative to control (reference value: 0 %); type: functional; settings: time 24 hrs
HepG2 = experiment: Cytotoxicity against human HepG2 cells assessed as reduction in cell viability incubated for 24 hrs by MTT assay; type: functional, cell-based; settings: HepG2, 24 h; how it was run: as §1
RAW264.7 [3] = experiment: Cytotoxicity against mouse RAW264.7 cells assessed as reduction in cell viability at 5 uM incubated for 24 hrs by MTT assay; type: cell-based; settings: raw264.7, 24 h
[4] = Cytotoxicity against human HHL-5 cells assessed as reduction in cell viability incubated for 24 hrs by MTT assay; type: cell-based; settings: HHL-5, 24 h; how it was run: as §1
RAW264.7 [5] = experiment: Antiinflammatory activity against mouse RAW264.7 cells assessed as LPS-induced IL-6 at 30 uM pretreated for 2 hrs followed by LPS stimulation and measured after 22 hrs by ELISA (reference value: 0 %); type: functional; settings: time 24 hrs
How it was run: (§2)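 Mouse RAW264.7 macrophages were pretreated with compound for 2 h, then stimulated with LPS (1.0 µg/mL) for 22 h. Culture medium was centrifuged at 1000 rpm for 10 min, and secreted TNF-α and IL-6 were each quantified by ELISA kit. Inhibition rates are means of three replicates.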

RAW264.7 [6] = experiment: Antiinflammatory activity against mouse RAW264.7 cells assessed as LPS-induced TNF-alpha at 30 uM pretreated for 2 hrs followed by LPS stimulation and measured after 22 hrs by ELISA (reference value: 0 %); type: functional; settings: time 24 hrs; how it was run: as §2

Row | Compound | IC50 (SMMC-7721) | inhibition at 5 µM (RAW264.7 [1]) | IC50 (L02) | inhibition at 5 µM (RAW264.7 [2]) | IC50 (HepG2) | Activity (RAW264.7 [3]) | IC50 [4] | inhibition at 30 µM (RAW264.7 [5]) | inhibition at 30 µM (RAW264.7 [6])
1 | CC(=O)Nc1ccc(S(=O)(=O)N2CC3=C(NC(N)=NC3c3ccc(F)cc3)/C(=C/c3ccc(F)cc3)C2)cc1.Cl (centres undefined) | 6.2 µM | 40.1% | 20.3 µM | 54.2% | 7.4 µM | Non-Toxic | 32.2 µM | – | –
2 | Cl.NC1=NC(c2ccccc2F)C2=C(N1)/C(=C/c1ccccc1F)CN(S(=O)(=O)c1ccc([N+](=O)[O-])cc1)C2 (centres undefined) | 5.7 µM | 72.7% | 12.4 µM | 79.6% | 11.9 µM | Non-Toxic | 10.7 µM | – | –
3 | Cl.NC1=NC(c2ccccc2F)C2=C(N1)/C(=C/c1ccccc1F)CN(S(=O)(=O)c1ccc(C(F)(F)F)cc1)C2 (centres undefined) | 3.5 µM | 84.4% | 22 µM | 82.3% | 3.9 µM | Non-Toxic | 20.8 µM | – | –
4 | Cl.NC1=NC(c2ccc(F)cc2)C2=C(N1)/C(=C/c1ccc(F)cc1)CN(S(=O)(=O)c1ccc(C(F)(F)F)cc1)C2 (centres undefined) | 3.8 µM | 87.5% | 15.4 µM | 81.7% | 3.3 µM | Non-Toxic | 24.4 µM | – | –
5 | Cl.NC1=NC(c2ccc(F)cc2)C2=C(N1)/C(=C/c1ccc(F)cc1)CN(S(=O)(=O)c1ccc(Br)cc1)C2 (centres undefined) | 12.2 µM | 58.1% | 18.3 µM | 64.3% | 5.6 µM | Non-Toxic | 18.3 µM | – | –
6 | Cc1ccc(S(=O)(=O)N2CC3=C(NC(N)=NC3c3ccc(F)cc3)/C(=C/c3ccc(F)cc3)C2)cc1.Cl (centres undefined) | 4.3 µM | 61.8% | 17.7 µM | 60.1% | 4.5 µM | Non-Toxic | 32.7 µM | – | –
7 | Cl.NC1=NC(c2cccc(F)c2)C2=C(N1)/C(=C/c1cccc(F)c1)CN(S(=O)(=O)c1ccc(F)cc1)C2 (centres undefined) | 4.8 µM | 71.6% | 18.8 µM | 74.9% | 12.4 µM | Non-Toxic | 12.9 µM | – | –
8 | S=C(S)N1CCCC1 [PYRROLIDINE DITHIOCARBAMATE] | – | – | – | – | – | – | – | 56.9% | 66.5%
9 | Cl.N#Cc1ccc(S(=O)(=O)N2CC3=C(NC(N)=NC3c3ccccc3F)/C(=C/c3ccccc3F)C2)cc1 (centres undefined) | 19 µM | 62.9% | 12 µM | 71.2% | 11.7 µM | Non-Toxic | 29 µM | – | –
10 | Cl.NC1=NC(c2ccc(F)cc2)C2=C(N1)/C(=C/c1ccc(F)cc1)CN(S(=O)(=O)c1ccc(Cl)cc1)C2 (centres undefined) | 12 µM | 48.4% | 16.7 µM | 54.8% | 7.6 µM | Non-Toxic | 27.1 µM | – | –
11 | Cc1ccc(S(=O)(=O)N2CC3=C(NC(N)=NC3c3cccc(F)c3)/C(=C/c3cccc(F)c3)C2)cc1.Cl (centres undefined) | 11.7 µM | 40.5% | 11.2 µM | 46.7% | 11.7 µM | Non-Toxic | 23.2 µM | – | –
12 | Cl.NC1=NC(c2ccccc2F)C2=C(N1)/C(=C/c1ccccc1F)CN(S(=O)(=O)c1ccccc1)C2 (centres undefined) | 8.5 µM | 46.9% | 11.2 µM | 40.5% | 9.9 µM | Non-Toxic | 9.9 µM | – | –
13 | Cl.NC1=NC(c2ccccc2F)C2=C(N1)/C(=C/c1ccccc1F)CN(S(=O)(=O)c1ccc(F)cc1)C2 (centres undefined) | 10 µM | 78.6% | 16.5 µM | 79.5% | 12.1 µM | Non-Toxic | 12 µM | – | –
14 | Cl.NC1=NC(c2ccccc2F)C2=C(N1)/C(=C/c1ccccc1F)CN(S(=O)(=O)c1ccc(Cl)cc1)C2 (centres undefined) | 4.9 µM | 83% | 11.5 µM | 81.5% | 12.2 µM | Non-Toxic | 9.1 µM | – | –
15 | Cl.NC1=NC(c2cccc(F)c2)C2=C(N1)/C(=C/c1cccc(F)c1)CN(S(=O)(=O)c1ccc([N+](=O)[O-])cc1)C2 (centres undefined) | 12.3 µM | 58.8% | 42.4 µM | 78.5% | 30.6 µM | Non-Toxic | 30.5 µM | – | –
16 | Cl.NC1=NC(c2cccc(F)c2)C2=C(N1)/C(=C/c1cccc(F)c1)CN(S(=O)(=O)c1ccc(Br)cc1)C2 (centres undefined) | 6.3 µM | 69.3% | 10.1 µM | 71% | 10.6 µM | Non-Toxic | 13 µM | – | –
17 | Cl.N#Cc1ccc(S(=O)(=O)N2CC3=C(NC(N)=NC3c3cccc(F)c3)/C(=C/c3cccc(F)c3)C2)cc1 (centres undefined) | 4.2 µM | 74.5% | 17.2 µM | 73% | 3.5 µM | Non-Toxic | 18.9 µM | – | –
18 | Cl.N#Cc1ccc(S(=O)(=O)N2CC3=C(NC(N)=NC3c3ccc(F)cc3)/C(=C/c3ccc(F)cc3)C2)cc1 (centres undefined) | 42.7 µM | 45.9% | 18.6 µM | 51.1% | 11.7 µM | Non-Toxic | 26.7 µM | – | –
19 | Cl.NC1=NC(c2cccc(F)c2)C2=C(N1)/C(=C/c1cccc(F)c1)CN(S(=O)(=O)c1ccc(Cl)cc1)C2 (centres undefined) | 5.5 µM | 57.7% | 15.1 µM | 75.9% | 15 µM | Non-Toxic | 12 µM | – | –
20 | Cl.NC1=NC(c2ccc(F)cc2)C2=C(N1)/C(=C/c1ccc(F)cc1)CN(S(=O)(=O)c1ccc([N+](=O)[O-])cc1)C2 (centres undefined) | 19.1 µM | 65.9% | 12.5 µM | 66.8% | 9.4 µM | Non-Toxic | 10.3 µM | – | –
21 | CC(=O)Nc1ccc(S(=O)(=O)N2CC3=C(NC(N)=NC3c3cccc(F)c3)/C(=C/c3cccc(F)c3)C2)cc1.Cl (centres undefined) | 6.5 µM | 69.9% | 15 µM | 57.5% | 22.9 µM | Non-Toxic | 10.7 µM | – | –
22 | Cl.NC1=NC(c2cccc(F)c2)C2=C(N1)/C(=C/c1cccc(F)c1)CN(S(=O)(=O)c1ccccc1)C2 (centres undefined) | 12.8 µM | 54% | 37.8 µM | 56.3% | 3.7 µM | Non-Toxic | 11.3 µM | – | –
